Measurements: ChEMBL document CHEMBL1132235, “Thioamides: synthesis, stability, and immunological activities of thioanalogues of Imreg. Preparation of new thioacylating agents using fluorobenzimidazolone derivatives” (1999)

Experiments:
Mus musculus [1] = assay: In vivo functional activity against Blood Immunophenotyping in mice at 125 mg/kg dose using NK+ as cell subset
How it was run: (§1)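 Female C57BL/6 mice, 6–8 weeks old, groups of seven, dosed i.p. once daily for four consecutive days (0, 50, 100 or 125 mg/kg) and sacrificed on day 5. Blood and spleen cells were lysed in ACK buffer (pH 7.3, 5 min), washed in PBS and stained 45 min on ice with FITC/PE surface-marker antibodies. Cells were fixed in 1% paraformaldehyde and read by flow cytometry. Values are relative subset percentages, compared by unpaired t test.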

Mus musculus [2] = assay: In vivo functional activity against Blood Immunophenotyping in mice at 50 mg/kg dose using CD4+CD45+ as cell subset; how it was run: as §1
Mus musculus [3] = assay: In vivo functional activity against Blood Immunophenotyping in mice at 50 mg/kg dose using NK+ as cell subset; how it was run: as §1
Mus musculus [4] = assay: In vivo functional activity against spleen Immunophenotyping in mice at 0 mg/kg dose using CD4+CD45+ as cell subset; how it was run: as §1
Mus musculus [5] = assay: In vivo functional activity against spleen Immunophenotyping in mice at 0 mg/kg dose using LY5+ as cell subset; how it was run: as §1
Mus musculus [6] = assay: In vivo functional activity against spleen Immunophenotyping in mice at 0 mg/kg dose using NK+CD3+ as cell subset; how it was run: as §1
Mus musculus [7] = assay: In vivo functional activity against spleen Immunophenotyping in mice at 0 mg/kg dose using TCR+ as cell subset; how it was run: as §1
Mus musculus [8] = assay: In vivo functional activity against spleen Immunophenotyping in mice at 100 mg/kg dose using CD4+CD45+ as cell subset; how it was run: as §1
Mus musculus [9] = assay: In vivo functional activity against spleen Immunophenotyping in mice at 100 mg/kg dose using CD8+CD45+ as cell subset; how it was run: as §1
Mus musculus [10] = assay: In vivo functional activity against spleen Immunophenotyping in mice at 100 mg/kg dose using LY5+ as cell subset; how it was run: as §1
Mus musculus [11] = assay: In vivo functional activity against spleen Immunophenotyping in mice at 100 mg/kg dose using NK+CD3+ as cell subset; how it was run: as §1
Mus musculus [12] = assay: In vivo functional activity against spleen Immunophenotyping in mice at 100 mg/kg dose using TCR+ as cell subset; how it was run: as §1
Mus musculus [13] = assay: In vivo functional activity against spleen Immunophenotyping in mice at 125 mg/kg dose using CD4+CD45+ as cell subset; how it was run: as §1
Mus musculus [14] = assay: In vivo functional activity against spleen Immunophenotyping in mice at 125 mg/kg dose using CD8+CD45+ as cell subset; how it was run: as §1
Mus musculus [15] = assay: In vivo functional activity against spleen Immunophenotyping in mice at 125 mg/kg dose using LY5+ as cell subset; how it was run: as §1
Mus musculus [16] = assay: In vivo functional activity against Blood Immunophenotyping in mice at 0 mg/kg dose using CD4+CD45+ as cell subset; how it was run: as §1
Mus musculus [17] = assay: In vivo functional activity against Blood Immunophenotyping in mice at 0 mg/kg dose using NK+ as cell subset; how it was run: as §1
Mus musculus [18] = assay: In vivo functional activity against Blood Immunophenotyping in mice at 100 mg/kg dose using CD4+CD45+ as cell subset (value in parentheses indicate P value); how it was run: as §1
Mus musculus [19] = assay: In vivo functional activity against Blood Immunophenotyping in mice at 100 mg/kg dose using NK+ as cell subset; how it was run: as §1
Mus musculus [20] = assay: In vivo functional activity against Blood Immunophenotyping in mice at 125 mg/kg dose using CD4+CD45+ as cell subset; how it was run: as §1
Mus musculus [21] = assay: In vivo functional activity against spleen Immunophenotyping in mice at 125 mg/kg dose using NK+CD3+ as cell subset; how it was run: as §1
Mus musculus [22] = assay: In vivo functional activity against spleen Immunophenotyping in mice at 125 mg/kg dose using TCR+ as cell subset; how it was run: as §1
Mus musculus [23] = assay: In vivo functional activity against spleen Immunophenotyping in mice at 50 mg/kg dose using CD4+CD45+ as cell subset; how it was run: as §1
Mus musculus [24] = assay: In vivo functional activity against spleen Immunophenotyping in mice at 50 mg/kg dose using CD8+CD45+ as cell subset; how it was run: as §1
Mus musculus [25] = assay: In vivo functional activity against spleen Immunophenotyping in mice at 50 mg/kg dose using LY5+ as cell subset; how it was run: as §1
Mus musculus [26] = assay: In vivo functional activity against spleen Immunophenotyping in mice at 50 mg/kg dose using NK+CD3+ as cell subset; how it was run: as §1
Mus musculus [27] = assay: In vivo functional activity against spleen Immunophenotyping in mice at 50 mg/kg dose using TCR+ as cell subset; how it was run: as §1
Mus musculus [28] = assay: In vivo functional activity against spleen Immunophenotyping in mice at 0 mg/kg dose using CD8+CD45+ as cell subset; how it was run: as §1

N[C@@H](Cc1ccc(O)cc1)/C(S)=N/CC(=O)NCC(=O)O
Activity (Mus musculus [1]): 6.29
Activity (Mus musculus [2]): 23.94
Activity (Mus musculus [3]): 6.37
Activity (Mus musculus [4]): 41.73
Activity (Mus musculus [5]): 38.03
Activity (Mus musculus [6]): 2.37
Activity (Mus musculus [7]): 58.54
Activity (Mus musculus [8]): 34.63
Activity (Mus musculus [9]): 6.93
Activity (Mus musculus [10]): 40.79
Activity (Mus musculus [11]): 2.99
Activity (Mus musculus [12]): 52.63
Activity (Mus musculus [13]): 31.93
Activity (Mus musculus [14]): 5.46
Activity (Mus musculus [15]): 50.71
Activity (Mus musculus [16]): 22.56
Activity (Mus musculus [17]): 8
Activity (Mus musculus [18]): 22.9
Activity (Mus musculus [19]): 5.84
Activity (Mus musculus [20]): 28.89
Activity (Mus musculus [21]): 3.37
Activity (Mus musculus [22]): 43.59
Activity (Mus musculus [23]): 43.1
Activity (Mus musculus [24]): 5.77
Activity (Mus musculus [25]): 38.56
Activity (Mus musculus [26]): 2.7
Activity (Mus musculus [27]): 59.07
Activity (Mus musculus [28]): 4.97
